For assay [1], the target named is T1, Polyunsaturated fatty acid lipoxygenase ALOX15 (Homo sapiens) (UniProt P16050).
T1 sequence (whole entry): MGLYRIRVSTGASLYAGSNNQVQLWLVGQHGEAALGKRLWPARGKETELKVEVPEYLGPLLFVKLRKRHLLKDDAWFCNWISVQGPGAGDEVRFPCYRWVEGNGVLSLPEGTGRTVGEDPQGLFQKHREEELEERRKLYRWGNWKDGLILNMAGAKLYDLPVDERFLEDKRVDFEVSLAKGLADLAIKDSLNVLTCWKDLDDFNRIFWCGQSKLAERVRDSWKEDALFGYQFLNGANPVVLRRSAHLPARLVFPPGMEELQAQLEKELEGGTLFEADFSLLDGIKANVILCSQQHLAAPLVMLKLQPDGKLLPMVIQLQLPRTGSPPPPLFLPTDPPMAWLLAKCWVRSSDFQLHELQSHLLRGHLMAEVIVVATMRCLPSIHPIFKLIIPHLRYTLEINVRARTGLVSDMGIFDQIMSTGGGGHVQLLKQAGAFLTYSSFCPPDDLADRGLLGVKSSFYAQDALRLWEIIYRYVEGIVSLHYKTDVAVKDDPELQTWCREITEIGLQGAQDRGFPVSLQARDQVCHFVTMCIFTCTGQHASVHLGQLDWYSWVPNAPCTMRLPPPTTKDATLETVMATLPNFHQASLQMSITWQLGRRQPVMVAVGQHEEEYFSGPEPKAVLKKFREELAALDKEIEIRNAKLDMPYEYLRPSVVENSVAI
Put plainly: Inhibition of 15-LO in human PMNL using arachidonic acid as substrate assessed as residual activity at 10 uM preincubated for 15 mins. In a few lines: (§1)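 PMNL were isolated from buffy coats by dextran sedimentation, Nycoprep centrifugation and hypotonic lysis of erythrocytes, then resuspended in PBS pH 7.4 with 1 mg/mL glucose and 1 mM CaCl₂. Cells were pre-incubated with compound for 15 min at 37 °C, then stimulated with A23187 plus AA for 10 min at 37 °C. 15-LO comes from eosinophils and 12-LO from adhering platelets in the preparation. After methanol/HCl stop and PGB₁ addition, metabolites were extracted and quantified by HPLC. Mean ± S.E.M., n = 3–4.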

In assay [2] the target is T2, Polyunsaturated fatty acid lipoxygenase ALOX12 (Homo sapiens) (UniProt P18054).
T2 sequence (whole entry): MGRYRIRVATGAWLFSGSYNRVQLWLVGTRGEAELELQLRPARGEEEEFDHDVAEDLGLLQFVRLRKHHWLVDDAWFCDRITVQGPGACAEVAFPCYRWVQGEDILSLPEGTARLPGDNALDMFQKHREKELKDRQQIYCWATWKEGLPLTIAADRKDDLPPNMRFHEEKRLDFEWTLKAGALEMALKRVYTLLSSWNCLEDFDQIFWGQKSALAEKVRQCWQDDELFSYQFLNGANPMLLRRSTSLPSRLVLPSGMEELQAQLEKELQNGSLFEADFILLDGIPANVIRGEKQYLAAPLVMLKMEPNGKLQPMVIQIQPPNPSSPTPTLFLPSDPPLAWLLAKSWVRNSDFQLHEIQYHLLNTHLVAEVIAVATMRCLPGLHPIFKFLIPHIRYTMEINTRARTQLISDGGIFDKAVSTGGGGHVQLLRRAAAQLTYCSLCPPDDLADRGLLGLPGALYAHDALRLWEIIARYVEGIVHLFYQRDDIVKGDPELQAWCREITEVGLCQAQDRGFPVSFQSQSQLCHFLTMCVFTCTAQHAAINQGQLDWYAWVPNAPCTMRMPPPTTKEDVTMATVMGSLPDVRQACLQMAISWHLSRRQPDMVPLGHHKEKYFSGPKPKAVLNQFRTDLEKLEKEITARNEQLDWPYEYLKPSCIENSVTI
Description: Inhibition of 12-LO in human PMNL using arachidonic acid as substrate assessed as residual activity at 10 uM preincubated for 15 mins. In a few lines:
as §1

Assay [3] has as its target T3, Polyunsaturated fatty acid 5-lipoxygenase (Homo sapiens, UniProt P09917).
T3 sequence (P09917 whole entry): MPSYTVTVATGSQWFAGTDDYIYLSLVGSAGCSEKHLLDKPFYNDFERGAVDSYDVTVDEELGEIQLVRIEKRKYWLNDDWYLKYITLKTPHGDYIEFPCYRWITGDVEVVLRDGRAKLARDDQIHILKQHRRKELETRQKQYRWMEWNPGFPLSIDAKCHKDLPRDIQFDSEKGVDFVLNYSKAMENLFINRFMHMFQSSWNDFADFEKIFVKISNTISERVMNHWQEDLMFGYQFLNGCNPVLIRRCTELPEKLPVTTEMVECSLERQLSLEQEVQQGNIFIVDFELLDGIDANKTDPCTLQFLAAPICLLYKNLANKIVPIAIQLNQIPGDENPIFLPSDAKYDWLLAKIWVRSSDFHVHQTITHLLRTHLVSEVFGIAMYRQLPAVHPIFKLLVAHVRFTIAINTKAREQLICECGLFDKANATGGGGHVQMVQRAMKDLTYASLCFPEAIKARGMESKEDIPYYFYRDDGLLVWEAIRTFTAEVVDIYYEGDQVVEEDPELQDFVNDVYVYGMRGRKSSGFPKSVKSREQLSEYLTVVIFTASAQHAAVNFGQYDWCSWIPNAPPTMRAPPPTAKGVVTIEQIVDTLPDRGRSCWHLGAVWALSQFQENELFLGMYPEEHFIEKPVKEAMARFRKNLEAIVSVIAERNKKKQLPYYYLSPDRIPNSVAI
Put plainly: Inhibition of 5-LO in human PMNL using arachidonic acid as substrate preincubated for 15 mins. An outline of the steps:
as §1

Assay [4] concerns the target T4, Polyunsaturated fatty acid 5-lipoxygenase (Homo sapiens) (UniProt P09917).
T4 sequence (whole entry): T3 sequence (P09917 whole entry)
Description: Inhibition of 5-LO in human PMNL using arachidonic acid as substrate assessed as residual activity at 10 uM preincubated for 15 mins. An outline of the steps: as §1

Assay [5] addresses T3, Polyunsaturated fatty acid 5-lipoxygenase. Description: Inhibition of human recombinant 5-LO expressed in Escherichia coli BL21 using arachidonic acid as substrate after 10 mins. In a few lines: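 Purified 5-LO was diluted in PBS/EDTA and pre-incubated with compound for 5–10 min at 4 °C, then pre-warmed for 30 s at 37 °C. The reaction was started with 2 mM CaCl₂ plus AA, run 10 min at 37 °C and stopped with ice-cold methanol. Products were analysed by HPLC.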

The target of assay [6] is T4, Polyunsaturated fatty acid 5-lipoxygenase (Homo sapiens). Put plainly: Inhibition of human recombinant 5-LO expressed in Escherichia coli BL21 using arachidonic acid as substrate assessed as residual activity at 10 uM after 10 mins.
The target in assay [7] is T5, Polyunsaturated fatty acid lipoxygenase ALOX15 (Homo sapiens, UniProt P16050).
T5 sequence (P16050 whole entry): T1 sequence (whole entry)
Put plainly: Inhibition of 15-LO in human PMNL using arachidonic acid as substrate preincubated for 15 mins. In a few lines: as §1

The target of assay [8] is T6, Polyunsaturated fatty acid lipoxygenase ALOX12 (Homo sapiens, UniProt P18054).
T6 sequence (P18054 whole entry): T2 sequence (whole entry)
Description: Inhibition of 12-LO in human PMNL using arachidonic acid preincubated for 15 mins. In a few lines: as §1

The values that follow come from ChEMBL document CHEMBL3108770, “Discovery and biological evaluation of novel 1,4-benzoquinone and related resorcinol derivatives that inhibit 5-lipoxygenase” (Eur J Med Chem, 2013).

Consider `Oc1ccc(-c2csc3ccccc23)c(O)c1`, for which the Activity worked out at 115% in assay [1], 115% in assay [2], 92.8% in assay [4] and 100% in assay [6]. The IC50 in assay [3] and in assay [5] was above 10 µM throughout.

For `Oc1ccc(Cc2ccc3ccccc3c2)c(O)c1`, the half-inhibitory concentration (IC50) (in general, the point on the concentration scale where inhibition reaches its midpoint) in assay [7] was above 10 µM; in assay [8], above 10 µM; in assay [3] it was 2.3 µM; in assay [5], 7.4 µM. For the same molecule, the Activity came to 191% in assay [1], 79.2% in assay [2], 8.9% in assay [4] and 37.2% in assay [6].

With `O=C1C=C(c2cccc([N+](=O)[O-])c2)C(=O)C=C1O`, the Activity in assay [1] amounted to 116%; in assay [2], 60.9%; in assay [4], 61.3%; in assay [6], 8%. Further, the IC50 in assay [3] was above 10 µM; in assay [5], 4.6 µM.

As for `O=C1C=C(c2cccc3c2oc2ccccc23)C(=O)C=C1O`, the Activity in assay [1] turned out to be 79.8%; in assay [2] it was 46.2%; in assay [4], 74.1%; in assay [6], 30.8%. Besides, the results for the concentration for half-maximal inhibition (IC50) in assay [3] and in assay [5] were above 10 µM and 0.8 µM, respectively.

On to `CCCCCCc1ccc(O)cc1O` [HEXYLRESORCINOL], for which the IC50 was above 10 µM in assay [7], above 10 µM in assay [8], 2.8 µM in assay [3] and 4.6 µM in assay [5]. The Activity in assay [1] turned out to be 110%; in assay [2], 69.3%; in assay [4] it was 18.6%; in assay [6], 25.6%.

As for `COC1=CC(=O)C(O)=C(Cc2ccccc2)C1=O`, the Activity worked out at 96.4% in assay [1], 84% in assay [2], 103% in assay [4] and 110% in assay [6]. Moreover, the 50% inhibitory concentration (IC50) in assay [3] and in assay [5] was above 10 µM each time.

With `Oc1ccc(Cc2ccccc2)c(O)c1`, the Activity in assay [1] was 116%; in assay [2], 77%; in assay [4], 60%; in assay [6], 47.6%. For the same molecule, the values for the IC50 in assay [3] and in assay [5] were above 10 µM and 9.4 µM, respectively.

On to `COC1=CC(=O)C(Oc2ccc3ccccc3c2)=CC1=O`, for which the Activity came to 47.9% in assay [1], 73.1% in assay [2], 21.2% in assay [4] and 7.1% in assay [6]. Further, the concentration for half-maximal inhibition (IC50) in assay [3] came out at 6.7 µM; in assay [5], 0.28 µM.

As to `Oc1ccc(-c2cccc3c2Sc2ccccc2S3)c(O)c1`, the IC50 in assay [7] is above 10 µM; in assay [8], above 10 µM; in assay [3], 2.1 µM; in assay [5] it was 3.2 µM. Also, the Activity in assay [1] is 58.3%; in assay [2], 91.4%; in assay [4] it was 10.5%; in assay [6], 15.4%.

As to `O=[N+]([O-])c1cccc(-c2ccc(O)cc2O)c1`, the Activity in assay [1] stood at 108%; in assay [2], 90.1%; in assay [4] it was 64.1%; in assay [6] it was 84.3%. For the same molecule, the IC50 in assay [3] and in assay [5] was above 10 µM in each case.

As to `COC1=CC(=O)C(O)=C(Cc2ccc3ccccc3c2)C1=O`, the Activity was 89.5% in assay [1], 76.4% in assay [2], 56.1% in assay [4] and 92.3% in assay [6]. For the same molecule, the IC50 in assay [3] and in assay [5] was above 10 µM in each case.

As for `Oc1ccc(-c2ccccc2)c(O)c1`, the IC50 in assay [7] is above 10 µM; in assay [8], above 10 µM; in assay [3], 4.2 µM; in assay [5], 2.8 µM. Moreover, the Activity came out at 106% in assay [1], 72.3% in assay [2], 22.7% in assay [4] and 9.4% in assay [6].

As for `O=C1C=C(Cc2ccccc2)C(=O)C=C1O`, the Activity in assay [1] is 132%; in assay [2], 95.4%; in assay [4] it was 93.3%; in assay [6], 74.3%. Moreover, the IC50 in assay [3] and in assay [5] was above 10 µM each time.

Regarding `CCCCCCC1=CC(=O)C(O)=CC1=O`, the IC50 in assay [7] is above 10 µM; in assay [8], above 10 µM; in assay [3], 3 µM; in assay [5] it was 1.4 µM. Further, the Activity in assay [1] worked out at 185%; in assay [2], 89.8%; in assay [4], 15.9%; in assay [6], 14.2%.

In the case of `O=C(Cc1ccc2ccccc2c1)c1ccc(O)cc1O`, the IC50 in assay [7] was above 10 µM; in assay [8] it was above 10 µM; in assay [3] it was 6.8 µM; in assay [5] it was above 10 µM. The Activity came out at 108% in assay [1], 96% in assay [2], 42.4% in assay [4] and 57.4% in assay [6].

Consider `O=C1C=C(Cc2ccc3cc(C(=O)O)ccc3c2)C(=O)C=C1O`, for which the Activity was 80.9% in assay [1], 81.1% in assay [2], 74% in assay [4] and 45.2% in assay [6]. Moreover, the IC50 in assay [3] was above 10 µM; in assay [5], 9 µM.

On to `O=C1C=C(O)C(=O)C(CC2CCCCC2)=C1O`, for which the Activity in assay [1] amounted to 87.3%; in assay [2] it was 85.2%; in assay [4], 90.4%; in assay [6], 95.2%. Moreover, the 50% inhibitory concentration (IC50) in assay [3] and in assay [5] was above 10 µM throughout.

For the molecule `Oc1ccc(-c2cccc3c2oc2ccccc23)c(O)c1`, the Activity in assay [1] is 182%; in assay [2] it was 93.3%; in assay [4], 84.1%; in assay [6], 30.7%. In addition, the figures for the IC50 in assay [3] and in assay [5] were above 10 µM and 6.3 µM, respectively.

For the molecule `O=C1C=C(O)C(=O)C(CC2CCC3CCCCC3C2)=C1O` (stereo not drawn), the IC50 in assay [7] is above 10 µM; in assay [8], above 10 µM; in assay [3], 0.58 µM; in assay [5], 11 µM. In addition, the Activity in assay [1] turned out to be 87.9%; in assay [2] it was 60.9%; in assay [4], 5.4%; in assay [6], 51%.
